Data as given in article PMC7797712 (Medicinal Chemistry Research, 2021).

Test system: cytoplasmic HBV-DNA replication in AML12HBV10 cells
Assay: Antiviral assay in AML12HBV10 cells
Assay type: cell-based, hepatitis B virus
Settings: for EC50: Hepatitis B virus, AML12HBV10, 48 h, read-out: EC50 (50% inhibitory concentration of cytoplasmic HBV-DNA replication); for Anti-HBV potency compared with 27 (58031), in words: AML12HBV10 cells, SAR statement of the text
Outline: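 AML12-derived mouse hepatocyte line carrying a tetracycline-inducible, envelope-deficient HBV genome; seeded at 2 × 10^4 cells/well in tetracycline-free medium. Next day, mock or twofold serial dilution (10 to 0.08 µM) for 48 h. Cells lysed in Tris-HCl pH 7.5/EDTA/NaCl/1% NP-40. Half the lysate NaOH-denatured, neutralised, dot-blotted and hybridised with 32P-labelled HBV minus-strand riboprobe. Phosphorimager quantification; EC50 = concentration reducing HBV DNA by 50%.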

EC50 [µM] | SMILES | Anti-HBV potency compared with 27 (58031), in words
5.08 | O=C1CCN(C(=O)Nc2ccc(F)c(Cl)c2)CN1CCc1ccc(F)cc1 [Compound 22, N-(3-chloro-4-fluorophenyl)-3-(4-fluorophenethyl)-4-oxotetrahydropyrimidine-1(2H)-carboxamide] | 
 | C=CC(=O)NC1CN(C(=O)Nc2ccc(F)c(Cl)c2)CN(Cc2ccc(F)cc2F)C1=O (stereo not shown) [Compound 55, 5-acrylamido-N-(3-chloro-4-fluorophenyl)-3-(2,4-difluorobenzyl)-4-oxotetrahydropyrimidine-1(2H)-carboxamide] | comparable or slightly better potencies
 | CC1(C)CN(C(=O)Nc2ccc(F)c(Cl)c2)CN(Cc2ccc(F)cc2F)C1=O [Compound 48, N-(3-chloro-4-fluorophenyl)-3-(2,4-difluorobenzyl)-5,5-dimethyl-4-oxotetrahydropyrimidine-1(2H)-carboxamide] | diminished the activities only by two to threefold
 | O=C(Nc1ccc(F)c(Cl)c1)N1CC(c2ccccc2)C(=O)N(Cc2ccc(F)cc2F)C1 (stereo not shown) [Compound 50, N-(3-chloro-4-fluorophenyl)-3-(2,4-difluorobenzyl)-4-oxo-5-phenyltetrahydropyrimidine-1(2H)-carboxamide] | comparable or slightly better potencies
 | O=C1CCN(C(=O)Nc2ccc(F)c(Cl)c2)CN1CC1CCN(c2ccccc2)C1 (stereo not shown) [Compound 32, N-(3-chloro-4-fluorophenyl)-4-oxo-3-((1-phenylpyrrolidin-3-yl)methyl)tetrahydropyrimidine-1(2H)-carboxamide] | failed to improve the potencies
 | O=C1CCN(C(=O)Nc2cc(Cl)c(F)c(Cl)c2)CN1Cc1ccc(F)cc1F [Compound 42, N-(3,5-dichloro-4-fluorophenyl)-3-(2,4-difluorobenzyl)-4-oxotetrahydropyrimidine-1(2H)-carboxamide] | reduced the activities
 | O=C(Nc1ccc(F)c(Cl)c1)N1CC(n2cc(C3CC3)nn2)C(=O)N(Cc2ccc(F)cc2F)C1 (stereo not shown) [Compound 52, N-(3-chloro-4-fluorophenyl)-5-(4-cyclopropyl-1H-1,2,3-triazol-1-yl)-3-(2,4-difluorobenzyl)-4-oxotetrahydropyrimidine-1(2H)-carboxamide] | comparable or slightly better potencies
 | O=C1CCN(C(=O)Nc2ccc(F)c(C(F)F)c2)CN1Cc1ccc(F)cc1F [Compound 36, 3-(2,4-difluorobenzyl)-N-(3-(difluoromethyl)-4-fluorophenyl)-4-oxotetrahydropyrimidine-1(2H)-carboxamide] | comparable activities
 | O=C1CCN(C(=O)NCc2ccccc2F)CN1Cc1ccc(F)cc1F [Compound 43, 3-(2,4-difluorobenzyl)-N-(2-fluorobenzyl)-4-oxotetrahydropyrimidine-1(2H)-carboxamide] | not tolerated
 | O=C1CCN(C(=O)Nc2cc(F)c(F)cc2Cl)CN1Cc1ccc(F)cc1F [Compound 41, N-(2-chloro-4,5-difluorophenyl)-3-(2,4-difluorobenzyl)-4-oxotetrahydropyrimidine-1(2H)-carboxamide] | reduced the activities
 | O=C(NC1CN(C(=O)Nc2ccc(F)c(Cl)c2)CN(Cc2ccc(F)cc2F)C1=O)c1ccc(F)cc1F (stereo not shown) [Compound 53, N-(3-chloro-4-fluorophenyl)-5-(2,4-difluorobenzamido)-3-(2,4-difluorobenzyl)-4-oxotetrahydropyrimidine-1(2H)-carboxamide] | comparable or slightly better potencies
 | O=C(Nc1ccc(F)c(Cl)c1)N1CC(Cc2ccccc2)C(=O)N(Cc2ccc(F)cc2F)C1 (stereo not shown) [Compound 51, 5-benzyl-N-(3-chloro-4-fluorophenyl)-3-(2,4-difluorobenzyl)-4-oxotetrahydropyrimidine-1(2H)-carboxamide] | diminished the activities only by two to threefold
 | O=C1CC(CN2CCC(F)(F)C2)N(C(=O)Nc2ccc(F)c(Cl)c2)CN1Cc1ccc(F)cc1F (stereo not shown) [Compound 47, N-(3-chloro-4-fluorophenyl)-3-(2,4-difluorobenzyl)-6-((3,3-difluoropyrrolidin-1-yl)methyl)-4-oxotetrahydropyrimidine-1(2H)-carboxamide] | deteriorated the potency
 | O=C1C2CCCC2N(C(=O)Nc2ccc(F)c(Cl)c2)CN1Cc1ccc(F)cc1F (stereo not shown) [Compound 49, N-(3-chloro-4-fluorophenyl)-3-(2,4-difluorobenzyl)-4-oxooctahydro-1H-cyclopenta[d]pyrimidine-1-carboxamide] | diminished the activities only by two to threefold
 | O=C1CCN(C(=O)Nc2ccc(F)c(Cl)c2)CN1Cc1ccccn1 [Compound 30, N-(3-chloro-4-fluorophenyl)-4-oxo-3-(pyridin-2-ylmethyl)tetrahydropyrimidine-1(2H)-carboxamide] | less active
 | O=C1CCN(C(=O)Nc2cc(F)c(F)c(F)c2)CN1Cc1ccc(F)cc1F [Compound 40, 3-(2,4-difluorobenzyl)-4-oxo-N-(3,4,5-trifluorophenyl)tetrahydropyrimidine-1(2H)-carboxamide] | reduced the activities
2.02 | O=C1CCN(C(=O)Nc2ccc(F)c(Cl)c2)CN1Cc1ccc(F)cc1 [Compound 21, N-(3-chloro-4-fluorophenyl)-3-(4-fluorobenzyl)-4-oxotetrahydropyrimidine-1(2H)-carboxamide] | 
 | CC1CC(=O)N(Cc2ccc(F)cc2F)CN1C(=O)Nc1ccc(F)c(Cl)c1 (stereo not shown) [Compound 44, N-(3-chloro-4-fluorophenyl)-3-(2,4-difluorobenzyl)-6-methyl-4-oxotetrahydropyrimidine-1(2H)-carboxamide] | reduced activity
 | O=C1CCN(C(=O)Nc2cccc(Cl)c2)CN1Cc1ccc(F)cc1F [Compound 35, N-(3-chlorophenyl)-3-(2,4-difluorobenzyl)-4-oxotetrahydropyrimidine-1(2H)-carboxamide] | comparable activities
 | COc1ccc(CN2CN(C(=O)Nc3ccc(F)c(Cl)c3)CCC2=O)c(OC)c1 [Compound 28, N-(3-chloro-4-fluorophenyl)-3-(2,4-dimethoxybenzyl)-4-oxotetrahydropyrimidine-1(2H)-carboxamide] | slightly weaker potency
 | O=C1CCN(C(=O)Nc2ccc(F)c(Cl)c2)CN1Cc1ccncc1 [Compound 29, N-(3-chloro-4-fluorophenyl)-4-oxo-3-(pyridin-4-ylmethyl)tetrahydropyrimidine-1(2H)-carboxamide] | less active
 | Cc1ccc(S(=O)(=O)NC2CN(C(=O)Nc3ccc(F)c(Cl)c3)CN(Cc3ccc(F)cc3F)C2=O)cc1 (stereo not shown) [Compound 54, N-(3-chloro-4-fluorophenyl)-3-(2,4-difluorobenzyl)-5-(4-methylphenylsulfonamido)-4-oxotetrahydropyrimidine-1(2H)-carboxamide] | comparable or slightly better potencies
